# Assay results from ChEMBL document CHEMBL5058577, “EUbOPEN Chemogenomics Library 2 (Multiplex)” (2022).
# Test system: U2OS
# Test: Multiplex assay against U2OS
# Assay type: toxicity, cell-based
# Details: human
# Method in brief: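 Per cents of healthy-nucleus cells form the tubulin, mitochondrial-mass and membrane-permeability phenotype values. Live cells were stained at seeding with Hoechst33342, BioTracker Green Microtubule Cytoskeleton Dye, MitoTracker Red and Annexin V Alexa Fluor 680. After compound addition they were imaged on a CQ1 microscope at 37°C and 5% CO2, and CellPathfinder machine-learning gating split them into Hoechst high-intensity objects or normal cells, normal cells into healthy, pyknosed or fragmented nuclei, and pyknosed cells into mitotic or apoptotic.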
# [1] = 12 h, 1 µM, compound concentration 1 uM, replicate 1
# [2] = 12 h, 1 µM, compound concentration 1 uM, replicate 2
# [3] = 12 h, 10 µM, compound concentration 10 uM, replicate 1
# [4] = 12 h, 10 µM, compound concentration 10 uM, replicate 2
# [5] = 24 h, 1 µM, compound concentration 1 uM, replicate 1
# [6] = 24 h, 1 µM, compound concentration 1 uM, replicate 2
# [7] = 24 h, 10 µM, compound concentration 10 uM, replicate 1
# [8] = 24 h, 10 µM, compound concentration 10 uM, replicate 2
# [9] = 48 h, 1 µM, compound concentration 1 uM, replicate 1
# [10] = 48 h, 1 µM, compound concentration 1 uM, replicate 2
# [11] = 48 h, 10 µM, compound concentration 10 uM, replicate 1
# [12] = 48 h, 10 µM, compound concentration 10 uM, replicate 2
smiles,measurement,setting,value
CC[C@@H](C)Nc1nc(C)nc2c(-c3ccc(OC)nc3C)c(C)nn12 [PEXACERFONT],Population Apoptotic (%),[1],73%
same,Population Fragmented Nuclei (%),[1],24%
same,Population Healthy Nuclei (%),[1],66%
same,Population Hoechst High Intensity Objects (%),[1],3%
same,Population Membrane Permeable-Phenotype (%),[1],2%
same,Population Mitochondria Different-Phenotype (%),[1],3%
same,Population Mitotic Cells (%),[1],26%
same,Population Normal (%),[1],96%
same,Population Pyknosed Nuclei (%),[1],9%
same,Population Tubulin-Different-Phenotype (%),[1],2%
same,Total Cell Count,[1],258
same,Population Apoptotic (%),[2],87%
same,Population Fragmented Nuclei (%),[2],17%
same,Population Healthy Nuclei (%),[2],76%
same,Population Hoechst High Intensity Objects (%),[2],0%
same,Population Membrane Permeable-Phenotype (%),[2],1%
same,Population Mitochondria Different-Phenotype (%),[2],0%
same,Population Mitotic Cells (%),[2],12%
same,Population Normal (%),[2],99%
same,Population Pyknosed Nuclei (%),[2],5%
same,Population Tubulin-Different-Phenotype (%),[2],0%
same,Total Cell Count,[2],136
same,Population Apoptotic (%),[3],90%
same,Population Fragmented Nuclei (%),[3],26%
same,Population Healthy Nuclei (%),[3],64%
same,Population Hoechst High Intensity Objects (%),[3],1%
same,Population Membrane Permeable-Phenotype (%),[3],2%
same,Population Mitochondria Different-Phenotype (%),[3],1%
same,Population Mitotic Cells (%),[3],9%
same,Population Normal (%),[3],98%
same,Population Pyknosed Nuclei (%),[3],8%
same,Population Tubulin-Different-Phenotype (%),[3],1%
same,Total Cell Count,[3],265
same,Population Fragmented Nuclei (%),[4],21%
same,Population Healthy Nuclei (%),[4],70%
same,Population Membrane Permeable-Phenotype (%),[4],12%
same,Population Mitochondria Different-Phenotype (%),[4],7%
same,Population Mitotic Cells (%),[4],10%
same,Population Pyknosed Nuclei (%),[4],7%
same,Population Tubulin-Different-Phenotype (%),[4],4%
same,Total Cell Count,[4],128
same,Population Apoptotic (%),[5],80%
same,Population Fragmented Nuclei (%),[5],21%
same,Population Healthy Nuclei (%),[5],69%
same,Population Hoechst High Intensity Objects (%),[5],2%
same,Population Membrane Permeable-Phenotype (%),[5],5%
same,Population Mitochondria Different-Phenotype (%),[5],2%
same,Population Mitotic Cells (%),[5],20%
same,Population Normal (%),[5],97%
same,Population Pyknosed Nuclei (%),[5],8%
same,Population Tubulin-Different-Phenotype (%),[5],2%
same,Total Cell Count,[5],346
same,Population Apoptotic (%),[6],85%
same,Population Fragmented Nuclei (%),[6],16%
same,Population Healthy Nuclei (%),[6],75%
same,Population Membrane Permeable-Phenotype (%),[6],3%
same,Population Mitochondria Different-Phenotype (%),[6],6%
same,Population Mitotic Cells (%),[6],14%
same,Total Cell Count,[6],172
same,Population Apoptotic (%),[7],80%
same,Population Fragmented Nuclei (%),[7],21%
same,Population Healthy Nuclei (%),[7],71%
same,Population Hoechst High Intensity Objects (%),[7],2%
same,Population Membrane Permeable-Phenotype (%),[7],5%
same,Population Mitochondria Different-Phenotype (%),[7],3%
same,Population Mitotic Cells (%),[7],19%
same,Population Normal (%),[7],97%
same,Population Pyknosed Nuclei (%),[7],7%
same,Population Tubulin-Different-Phenotype (%),[7],4%
same,Total Cell Count,[7],307
same,Population Apoptotic (%),[8],92%
same,Population Fragmented Nuclei (%),[8],14%
same,Population Healthy Nuclei (%),[8],77%
same,Population Hoechst High Intensity Objects (%),[8],0%
same,Population Membrane Permeable-Phenotype (%),[8],7%
same,Population Mitotic Cells (%),[8],7%
same,Population Normal (%),[8],99%
same,Population Pyknosed Nuclei (%),[8],8%
same,Population Tubulin-Different-Phenotype (%),[8],3%
same,Total Cell Count,[8],159
same,Population Apoptotic (%),[9],88%
same,Population Fragmented Nuclei (%),[9],16%
same,Population Healthy Nuclei (%),[9],75%
same,Population Hoechst High Intensity Objects (%),[9],1%
same,Population Membrane Permeable-Phenotype (%),[9],3%
same,Population Mitochondria Different-Phenotype (%),[9],1%
same,Population Mitotic Cells (%),[9],11%
same,Population Normal (%),[9],98%
same,Population Pyknosed Nuclei (%),[9],7%
same,Population Tubulin-Different-Phenotype (%),[9],1%
same,Total Cell Count,[9],476
same,Population Apoptotic (%),[10],91%
same,Population Healthy Nuclei (%),[10],73%
same,Population Hoechst High Intensity Objects (%),[10],2%
same,Population Membrane Permeable-Phenotype (%),[10],5%
same,Population Mitochondria Different-Phenotype (%),[10],4%
same,Population Mitotic Cells (%),[10],8%
same,Population Normal (%),[10],97%
same,Population Pyknosed Nuclei (%),[10],9%
same,Population Tubulin-Different-Phenotype (%),[10],4%
same,Total Cell Count,[10],261
same,Population Apoptotic (%),[11],94%
same,Population Fragmented Nuclei (%),[11],17%
same,Population Healthy Nuclei (%),[11],74%
same,Population Hoechst High Intensity Objects (%),[11],1%
same,Population Membrane Permeable-Phenotype (%),[11],4%
same,Population Mitochondria Different-Phenotype (%),[11],1%
same,Population Mitotic Cells (%),[11],5%
same,Population Normal (%),[11],98%
same,Population Pyknosed Nuclei (%),[11],8%
same,Population Tubulin-Different-Phenotype (%),[11],1%
same,Total Cell Count,[11],478
same,Population Apoptotic (%),[12],100%
same,Population Fragmented Nuclei (%),[12],13%
same,Population Healthy Nuclei (%),[12],77%
same,Population Membrane Permeable-Phenotype (%),[12],6%
same,Population Mitochondria Different-Phenotype (%),[12],3%
same,Population Mitotic Cells (%),[12],0%
same,Population Tubulin-Different-Phenotype (%),[12],2%
same,Total Cell Count,[12],242
